Data as given in ChEMBL document CHEMBL5523707, “Novel Inhibitory Site Revealed by XAP044 Mode of Action on the Metabotropic Glutamate 7 Receptor Venus Flytrap Domain” (J Med Chem, 2024).
The source made the active and inactive calls. The rule behind the calls is not given here.

Columns and labels:
[1] = molecular target: Metabotropic glutamate receptor 7 (Rattus norvegicus) (UniProt P35400); assay: Antagonist activity against LSP4-202-induced rat mGlu7 activation transfected in HEK293 cells co-transfected with chimeric Gqi9 assessed as decrease in LSP4-202 potency by measuring LSP4-202 maximum efficacy at 30 to 100 uM incubated for 24 hrs by IP-one HTRF assay relative to control; type: functional, cell-based; details: filed as antagonist, dose 30-100 µM
Chain of Metabotropic glutamate receptor 7 (Rattus norvegicus) (P35400 whole entry): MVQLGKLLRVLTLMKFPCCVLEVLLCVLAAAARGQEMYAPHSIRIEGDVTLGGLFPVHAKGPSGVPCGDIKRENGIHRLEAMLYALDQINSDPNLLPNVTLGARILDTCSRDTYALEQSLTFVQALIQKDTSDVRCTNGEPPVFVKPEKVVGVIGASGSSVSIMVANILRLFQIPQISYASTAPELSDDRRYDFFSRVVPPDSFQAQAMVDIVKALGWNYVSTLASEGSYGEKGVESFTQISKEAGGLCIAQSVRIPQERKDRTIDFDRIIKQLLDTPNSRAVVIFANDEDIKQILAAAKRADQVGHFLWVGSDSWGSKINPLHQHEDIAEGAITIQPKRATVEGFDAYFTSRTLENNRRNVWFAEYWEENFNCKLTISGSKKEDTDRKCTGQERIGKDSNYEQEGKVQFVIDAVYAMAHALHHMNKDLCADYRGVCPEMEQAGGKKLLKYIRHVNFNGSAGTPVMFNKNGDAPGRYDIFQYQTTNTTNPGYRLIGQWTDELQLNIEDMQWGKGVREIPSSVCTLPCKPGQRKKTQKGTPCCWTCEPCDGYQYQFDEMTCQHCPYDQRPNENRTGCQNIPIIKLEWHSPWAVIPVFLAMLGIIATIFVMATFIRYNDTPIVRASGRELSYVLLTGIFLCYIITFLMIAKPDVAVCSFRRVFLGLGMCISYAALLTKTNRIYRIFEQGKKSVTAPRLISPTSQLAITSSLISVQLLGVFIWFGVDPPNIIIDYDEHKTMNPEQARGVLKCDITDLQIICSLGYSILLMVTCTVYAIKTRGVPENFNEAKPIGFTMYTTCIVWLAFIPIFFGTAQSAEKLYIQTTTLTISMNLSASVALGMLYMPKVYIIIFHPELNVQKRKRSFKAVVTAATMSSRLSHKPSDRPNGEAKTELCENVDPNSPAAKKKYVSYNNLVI
Outline: (§1)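 IP-One HTRF IP1 read-out in HEK293 transiently expressing rat mGlu7 plus chimeric Gqα9, 24 h after electroporation. LSP4-2022 concentration-response was tested with derivatives at 30 or 100 µM. Gives pEC50, pEC50/pEC50 control ratio, and max as % of LSP4-2022 maximal effect over basal. Triplicates, n independent experiments; paired t-test.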

[2] = species on record: Rattus norvegicus; assay: Ratio of pEC50 for antagonist activity against LSP4-202-induced rat mGlu7 activation transfected in HEK293 cells co-transfected with chimeric Gqi9 assessed as decrease in LSP4-202 potency to pEC50 for LSP4-202-induced rat mGlu7 activation transfected in HEK293 cells co-transfected with chimeric Gqi9; type: cell-based; outline: as §1
[3] = molecular target: Metabotropic glutamate receptor 7 (Rattus norvegicus, UniProt P35400); assay: Antagonist activity against rat mGlu7 activation transfected in HEK293 cells co-transfected with chimeric Gqi9 incubated for 24 hrs in presence of LSP4-2022 by IP-one HTRF assay; type: functional, cell-based
Chain of Metabotropic glutamate receptor 7 (P35400 whole entry): as above
Outline: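 Inhibition curves were run with increasing inhibitor concentrations against IP1 production by 30 µM LSP4-2022. Rat mGlu7 was co-expressed with Gqα9 in HEK293 and assayed 24 h post-transfection with IP-One HTRF. IC50/pIC50 are means ± sem of independent experiments in triplicates. pIC50 compared to reference by unpaired t-test.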

[4] = molecular target: Metabotropic glutamate receptor 7 (Rattus norvegicus) (UniProt P35400); assay: Antagonist activity against LSP4-202-induced rat mGlu7 activation transfected in HEK293 cells co-transfected with chimeric Gqi9 assessed as decrease in LSP4-202 potency by measuring LSP4-202 pEC50 incubated for 24 hrs by IP-one HTRF assay; type: functional, cell-based; outline: as §1
[5] = species on record: Rattus norvegicus; assay: Ratio of pEC50 for antagonist activity against LSP4-202 induced rat mGlu7 S229A mutant assessed as decrease in LSP4-202 potency by measuring LSP4-202 pEC50 at 100 uM to pEC50 for LSP4-202-induced rat mGlu7 S229A mutant
[6] = Antagonist activity against LSP4-202-induced rat mGlu7 […] mutant assessed as decrease in LSP4-202 potency by measuring LSP4-202 pEC50 at 30 uM
[7] = molecular target: Metabotropic glutamate receptor 7 (Rattus norvegicus) (UniProt P35400); assay: Competitive antagonist activity against rat mGlu7 receptor assessed as decrease in LSP4-202 effect at 0.3 to 30 uM by Schild plot analysis; details: filed as antagonist, dose 0.3-30 µM
Outline: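 Schild analysis used the shift of LSP4-2022 concentration-response curves in IP-One IP1 assays. Cells were HEK293 co-transfected with rat mGlu7 and Gqα9. Data are means ± sem of 3 to 11 experiments run in triplicates.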

[8] = species on record: Rattus norvegicus; assay: Ratio of pEC50 for antagonist activity against LSP4-202 induced wild type rat mGlu7 assessed as decrease in LSP4-202 potency by measuring LSP4-202 pEC50 at 10 uM to pEC50 for LSP4-202-induced wild type rat mGlu7
[9] = species on record: Rattus norvegicus; assay: Ratio of pEC50 for antagonist activity against LSP4-202 induced rat mGlu7 S229A mutant assessed as decrease in LSP4-202 potency by measuring LSP4-202 pEC50 at 30 uM to pEC50 for LSP4-202-induced rat mGlu7 S229A mutant
[10] = Antagonist activity against LSP4-202-induced rat mGlu7 […] mutant assessed as decrease in LSP4-202 potency by measuring LSP4-202 pEC50 at 10 uM
[11] = species on record: Rattus norvegicus; assay: Ratio of pEC50 for antagonist activity against LSP4-202 induced rat mGlu7 S229A mutant assessed as decrease in LSP4-202 potency by measuring LSP4-202 pEC50 at 3 uM to pEC50 for LSP4-202-induced rat mGlu7 S229A mutant
[12] = species on record: Rattus norvegicus; assay: Ratio of pEC50 for antagonist activity against LSP4-202 induced rat mGlu7 S229A mutant assessed as decrease in LSP4-202 potency by measuring LSP4-202 pEC50 at 10 uM to pEC50 for LSP4-202-induced rat mGlu7 S229A mutant
[13] = species on record: Rattus norvegicus; assay: Ratio of pEC50 for antagonist activity against LSP4-202 induced wild type rat mGlu7 assessed as decrease in LSP4-202 potency by measuring LSP4-202 pEC50 at 30 uM to pEC50 for LSP4-202-induced wild type rat mGlu7
[14] = Antagonist activity against LSP4-202-induced rat mGlu7 […] mutant assessed as decrease in LSP4-202 potency by measuring LSP4-202 pEC50 at 3 uM
[15] = Antagonist activity against LSP4-202-induced rat mGlu7 […] mutant assessed as decrease in LSP4-202 potency by measuring LSP4-202 pEC50 at 100 uM
[16] = species on record: Rattus norvegicus; assay: Ratio of pEC50 for antagonist activity against LSP4-202 induced wild type rat mGlu7 assessed as decrease in LSP4-202 potency by measuring LSP4-202 pEC50 at 3 uM to pEC50 for LSP4-202-induced wild type rat mGlu7

Emax [1] [%]	SMILES	Ratio [2]	other results
98.3	O=C(COc1ccc(I)cc1)c1ccc(O)cc1	0.83	–
101	O=C(COc1ccc([N+](=O)[O-])c([N+](=O)[O-])c1)c1ccc(O)cc1	1	–
101	O=C(COc1c(Cl)cc(Br)cc1Cl)c1ccc(O)cc1	1.01	–
95.4	Cc1ccc(OCC(=O)c2ccc(O)cc2)cc1	0.96	–
87.3	O=C(COc1ccc(Br)cc1F)c1ccc(O)cc1	0.76	IC50 ([3]; read-out: IC50): 2.6 µM; IC50 ([3]; read-out: pIC50 (converted)): 2.24 µM
99.2	O=C(COc1ccc(Br)cc1)c1ccc(O)cc1	0.81	–
–	COc1ccc2c(=O)c3oc4cc(I)ccc4c3oc2c1	–	inhibition [4]: inactive
–	O=C(COc1ccc(Br)cc1F)c1ccc(O)c(F)c1	< 0.6	Ratio [5]: 0.82; EC50 [6]: 21.7 µM; pEC50 [6]: 4.68; Activity [7]: Active; Ratio [8]: 0.72; Ratio [9]: 0.91; IC50 ([3]; read-out: IC50): 0.95 µM; IC50 ([3]; read-out: pIC50 (converted)): 0.851 µM; EC50 [10]: 9.91 µM; pEC50 [10]: 5; Ratio [11]: 1; Ratio [12]: 0.97; Ratio [13]: 0.59; EC50 [14]: 6.88 µM; pEC50 [14]: 5.16; EC50 [15]: 60.7 µM; pEC50 [15]: 4.25; Ratio [16]: 0.82
102	O=C(COc1cccc(I)c1)c1ccc(O)cc1	1.02	–
96.8	O=C(COc1cccc(O)c1)c1ccc(O)cc1	1.03	–
–	O=c1c2ccccc2oc2c1oc1cc(O)ccc12	–	inhibition [4]: inactive
106	O=Cc1ccc(OCC(=O)c2ccc(O)cc2)cc1F	1	–
94.6	O=C(COc1c(F)cc(Br)cc1F)c1ccc(O)cc1	0.85	–
95.9	COc1ccc(C(=O)COc2ccc(I)c(C)c2)cc1	0.97	–
96	COc1ccc(OCC(=O)c2ccc(O)cc2)cc1OC	0.99	–
96.1	O=C(COc1ccc(Br)cc1Br)c1ccc(O)cc1	0.97	–
–	COc1ccc2c(c1)oc1c(=O)c3ccccc3oc12	–	inhibition [4]: inactive
101	O=C(COc1ccc(C(F)(F)F)cc1)c1ccc(O)cc1	0.91	–
–	O=c1c2ccccc2oc2c1sc1ccccc12	–	inhibition [4]: inactive
98.5	O=C(COc1ccc([N+](=O)[O-])cc1)c1ccc(O)cc1	0.87	–
100	O=C(COc1ccc(F)cc1F)c1ccc(O)cc1	1.04	–
88.1	O=C(COc1ccc(O)cc1)c1ccc(O)cc1	1.06	–

SMILES	Emax [1] [%]	Ratio [2]	other results
N#Cc1c(F)cc(OCC(=O)c2ccc(O)cc2)cc1F	94.2	1.03	–
